In brackets after ≈: the same amount, converted by molar mass.
Tests used:
[1] = tested on: Mus musculus; test: Dose normalized AUClast in C57BL/6 mouse at 3 mg/kg, po; type: ADME, organism-based; details: in vivo
Method in brief: (§1)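 Compound dosed to male C57BL/6 mice (1 mg/kg i.v., 3 mg/kg p.o.) and Sprague-Dawley rats (2 mg/kg i.v., 3 mg/kg p.o.), non-fasted, in formulation A (HCl, PEG, solutol, PBS). Beagle dogs were fasted and given 1 mg/kg i.v. in formulation B (HCl, PEG300, solutol HS 15, citrate buffer) or 3 mg/kg p.o. as solid dispersion in 100% PBS (formulation C). Plasma PK parameters were derived.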

[2] = tested on: Rattus norvegicus; test: Tlast in Sprague-Dawley rat at 2 mg/kg, iv; type: ADME, organism-based; details: in vivo
[3] = AUClast in Sprague-Dawley rat at 2 mg/kg, iv; type: ADME, organism-based; parameters: dose 2 mg/kg, route intravenous, time 0 - last; details: in vivo; method in brief: as §1
[4] = tested on: Rattus norvegicus; test: Dose normalized AUClast in Sprague-Dawley rat at 2 mg/kg, iv; type: ADME, organism-based; details: in vivo; method in brief: as §1
[5] = Clearance in Sprague-Dawley rat at 2 mg/kg, iv; type: ADME, organism-based; details: in vivo; method in brief: as §1
[6] = Volume of distribution at steady state in Sprague-Dawley rat at 2 mg/kg, iv; type: ADME, organism-based; details: in vivo, read-out: Vdss
[7] = Apparent terminal half life in Sprague-Dawley rat at 2 mg/kg, iv; type: ADME, organism-based; details: in vivo, read-out: betat1/2(app) (converted); method in brief: as §1
[8] = Tmax in Sprague-Dawley rat at 3 mg/kg, po; type: ADME, organism-based; details: in vivo
[9] = tested on: Rattus norvegicus; test: Tlast in Sprague-Dawley rat at 3 mg/kg, po; type: ADME, organism-based; details: in vivo
[10] = Cmax in Sprague-Dawley rat at 3 mg/kg, po; type: ADME, organism-based; parameters: dose 3 mg/kg, route oral; details: in vivo; method in brief: as §1
[11] = AUClast in Sprague-Dawley rat at 3 mg/kg, po; type: ADME, organism-based; parameters: dose 3 mg/kg, route oral, time 0 - last; details: in vivo; method in brief: as §1
[12] = tested on: Rattus norvegicus; test: Dose normalized AUClast in Sprague-Dawley rat at 3 mg/kg, po; type: ADME, organism-based; details: in vivo; method in brief: as §1
[13] = tested on: Rattus norvegicus; test: Dose normalized Cmax in Sprague-Dawley rat at 3 mg/kg, po; type: ADME, organism-based; details: in vivo; method in brief: as §1
[14] = tested on: Canis familiaris; test: Tlast in Beagle dog at 1 mg/kg, iv; type: ADME, organism-based, Canis lupus familiaris; details: in vivo
[15] = AUClast in Beagle dog at 1 mg/kg, iv; type: ADME, organism-based, Canis lupus familiaris; parameters: dose 1 mg/kg, route intravenous, time 0 - last; details: in vivo; method in brief: as §1
[16] = tested on: Canis familiaris; test: Dose normalized AUClast in Beagle dog at 1 mg/kg, iv; type: ADME, organism-based, Canis lupus familiaris; details: in vivo; method in brief: as §1
[17] = Clearance in Beagle dog at 1 mg/kg, iv; type: ADME, organism-based, Canis lupus familiaris; details: in vivo; method in brief: as §1
[18] = Volume of distribution at steady state in Beagle dog at 1 mg/kg, iv; type: ADME, organism-based, Canis lupus familiaris; details: in vivo, read-out: Vdss
[19] = Apparent terminal half life in Beagle dog at 1 mg/kg, iv; type: ADME, organism-based, Canis lupus familiaris; details: in vivo, read-out: betat1/2(app) (converted); method in brief: as §1
[20] = Oral bioavailability in Sprague-Dawley rat at 3 mg/kg; type: ADME, organism-based; details: in vivo
[21] = Tmax in Beagle dog at 3 mg/kg, po; type: ADME, organism-based, Canis lupus familiaris; details: in vivo
[22] = tested on: Canis familiaris; test: Tlast in Beagle dog at 3 mg/kg, po; type: ADME, organism-based, Canis lupus familiaris; details: in vivo
[23] = Cmax in Beagle dog at 3 mg/kg, po; type: ADME, organism-based, Canis lupus familiaris; parameters: dose 3 mg/kg, route oral; details: in vivo; method in brief: as §1
[24] = tested on: Canis familiaris; test: Dose normalized Cmax in Beagle dog at 3 mg/kg, po; type: ADME, organism-based, Canis lupus familiaris; details: in vivo; method in brief: as §1
[25] = AUClast in Beagle dog at 3 mg/kg, po; type: ADME, organism-based, Canis lupus familiaris; parameters: dose 3 mg/kg, time 0 - last, route oral; details: in vivo; method in brief: as §1
[26] = tested on: Canis familiaris; test: Dose normalized AUClast in Beagle dog at 3 mg/kg, po; type: ADME, organism-based, Canis lupus familiaris; details: in vivo; method in brief: as §1
[27] = Oral bioavailability in Beagle dog at 3 mg/kg; type: ADME, organism-based, Canis lupus familiaris; details: in vivo
[28] = Plasma concentration in nude mouse xenografted with human KCL22 cells at 7.5 mg/kg, po administered as solid dispersion measured after 2 hrs post first dose; type: ADME, organism-based
[29] = Plasma concentration in nude mouse xenografted with human KCL22 cells at 7.5 mg/kg, po administered as solid dispersion measured after 7 hrs post first dose; type: ADME, organism-based
[30] = Drug level in tumor of nude mouse xenografted with human KCL22 cells at 7.5 mg/kg, po administered as solid dispersion measured after 2 hrs post first dose; type: ADME, organism-based, Neoplasm; details: read-out: Drug uptake
[31] = Drug level in tumor of nude mouse xenografted with human KCL22 cells at 7.5 mg/kg, po administered as solid dispersion measured after 7 hrs post first dose; type: ADME, organism-based, Neoplasm; details: read-out: Drug uptake
[32] = Solubility of the compound in SGF at pH 2 compound administered as solid dispersion measured after 120 mins; type: physicochemical
[33] = Solubility of the compound in FaSSIF at pH 6.5 compound administered as solid dispersion measured after 15 mins; type: physicochemical
[34] = Solubility of the compound in FeSSIF at pH 5.8 compound administered as solid dispersion; type: physicochemical
[35] = Lipophilicity, log p of the compound by titration method; type: physicochemical; details: octanol/water

AUClast/dose [1]: 283 ng·h/mL/mg/kg
Tlast [2]: 7 h
AUC(0-t) [3]: 1890 ng·h/mL
AUClast/dose [4]: 944 ng·h/mL/mg/kg
clearance [5]: 16.3 mL/min/kg
Vd [6]: 2.2 L/kg
half-life [7]: 2.7 h
Tmax [8]: 4 h
Tlast [9]: 7 h
Cmax [10]: 60 ng/mL
AUC(0-t) [11]: 268 ng·h/mL
AUClast/dose [12]: 89 ng·h/mL/mg/kg
Cmax/dose [13]: 20 ng/mL/(mg/kg)
Tlast [14]: 24 h
AUC(0-t) [15]: 2810 ng·h/mL
AUClast/dose [16]: 2812 ng·h/mL/mg/kg
clearance [17]: 6 mL/min/kg
Vd [18]: 1 L/kg
half-life [19]: 3.7 h
bioavailability [20]: 9%
Tmax [21]: 0.5 to 1 h
Tlast [22]: 24 h
Cmax [23]: 1260 ng/mL
Cmax/dose [24]: 419 ng/mL/(mg/kg)
AUC(0-t) [25]: 5550 ng·h/mL
AUClast/dose [26]: 1851 ng·h/mL/mg/kg
bioavailability [27]: 66%
concentration at 2 h [28]: 1170 nM
concentration at 7 h [29]: 220 nM
concentration at 2 h [30]: 580 nM
concentration at 7 h [31]: 350 nM
solubility at 2 h [32]: 3000 µg/mL (≈ 6670 µM)
solubility at […] [33]: 260 µg/mL (≈ 578 µM)
solubility [34]: 625 µg/mL (≈ 1390 µM)
logP [35]: 4.1
SMILES: O=C(Nc1ccc(OC(F)(F)Cl)cc1)c1cnc(N2CC[C@@H](O)C2)c(-c2ccn[nH]2)c1 [ASCIMINIB]

Source: ChEMBL document CHEMBL4196169 (J Med Chem, 2018)
